Published values gathered from unrelated publications.
Compare with care: the assays were run in different laboratories.
XDH: Xanthine dehydrogenase/oxidase (XDH, Bos taurus, UniProt P80457)
NT5E: 5'-nucleotidase (NT5E, Homo sapiens, UniProt P21589)
Adra1b: Alpha-1B adrenergic receptor (Adra1b, Rattus norvegicus, UniProt P15823)

Compound | target | test | setting | inhibition
O=C(O)CCc1nccc2c3ccccc3n(Cc3ccc(Br)c4ccccc34)c12 | XDH | enzyme activity, inhibitor, absorbance | 10 µM | 16.4%
C#Cc1cc(-c2cc(Nc3nc(N[C@@H](C)c4ccc(F)cn4)ncc3Cl)n[nH]2)ccc1C=O | Mitogen-activated protein kinase kinase kinase kinase 5 (MAP4K5, Homo sapiens, UniProt Q9Y4K4) | enzyme activity, inhibitor | 0.2 µM | 92%
Cc1cccc(NC(=O)c2sc3nc(C)cc(C)c3c2N)n1 | NT5E | enzyme activity, inhibitor | 10 µM | -21%
Oc1ncnc2[nH]ncc12 | XDH | enzyme activity, inhibitor | 25 µg/mL | > 90%
O=C(NS(=O)(=O)c1ccccc1)c1cc2ccccc2n1Cc1ccc(C2CC2)c2ccccc12 | XDH | enzyme activity, inhibitor, absorbance | 10 µM | 2.49%
O=C(O[C@@H]1COC(=O)c2cc(O)c(O)c(O)c2-c2c(cc(O)c(O)c2O)C(=O)O[C@H]1[C@@H]1OC(=O)c2cc(O)c(O)c(O)c2-c2c(O)c(O)c(O)c3c2C(=O)O[C@H]1[C@@H]3O)c1cc(O)c(O)c(O)c1 | XDH | enzyme activity, inhibitor | 25 µg/mL | 29.8%
N#Cc1c(C(F)(F)F)cc(-c2ccccc2)nc1SCC(=O)Nc1ccccc1 | NT5E | enzyme activity, inhibitor | 10 µM | 16%
CCN1/C(=C/C(C)=O)Sc2ccc(F)cc21 | Adra1b | ligand displacement, radioligand | 10 µM | 4.13%
O=C(O)/C=C/c1nccc2c3ccccc3n(Cc3ccc(Br)c4ccccc34)c12 | XDH | enzyme activity, inhibitor, absorbance | 10 µM | 17.8%
Cc1cc(O)c(-c2ccc([C@@H](C)CN(C)C)cc2)c2c1[nH]c(=O)c1sccc12 | Cyclin-dependent kinase 13 (CDK13, Homo sapiens, UniProt Q14004) | enzyme activity, inhibitor | 0.1 µM | -1.62%
NC/C(=C\F)COc1cccc(Cn2c(=S)[nH]c(=O)c3[nH]cnc32)c1 | Adra1b | ligand displacement, radioligand | 10 µM | < 50%
COCCOCCOCCNC(=O)c1sc2nc(-c3ccccc3)cc(C(F)(F)F)c2c1N | NT5E | enzyme activity, inhibitor | 10 µM | -9%
